According to ChEMBL document CHEMBL3352791, “Thioaryl naphthylmethanone oxime ether analogs as novel anticancer agents” (J Med Chem, 2014):
Active and inactive are the calls of the source. The calls are words filed in the database; no cut-off is given here.

How the values were obtained:
[1] = system: MCF7; test: Antiproliferative activity against human ER-negative MCF7 cells after 72 hrs by MTT assay; format: functional, cell-based; conditions: MCF7, 72 h
[2] = system: MDA-MB-231; test: Cell cycle arrest in human […] cells assessed as accumulation at G1 phase at 5 uM by propidium iodide staining by FACS analysis (reference value: 63.74%); format: functional
[3] = system: MDA-MB-231; test: Cell cycle arrest in human […] cells assessed as accumulation at G2 phase at 5 uM by propidium iodide staining by FACS analysis (reference value: 22.74%); format: functional
[4] = system: MDA-MB-231; test: Cell cycle arrest in human […] cells assessed as accumulation at G1 phase at 7.5 uM by propidium iodide staining by FACS analysis (reference value: 63.74%); format: functional
[5] = biological target: Mast/stem cell growth factor receptor Kit (Homo sapiens) (UniProt P10721); test: Inhibition of cKit (unknown origin) at 10 uM
Mast/stem cell growth factor receptor Kit (Homo sapiens), sequence (P10721 whole entry): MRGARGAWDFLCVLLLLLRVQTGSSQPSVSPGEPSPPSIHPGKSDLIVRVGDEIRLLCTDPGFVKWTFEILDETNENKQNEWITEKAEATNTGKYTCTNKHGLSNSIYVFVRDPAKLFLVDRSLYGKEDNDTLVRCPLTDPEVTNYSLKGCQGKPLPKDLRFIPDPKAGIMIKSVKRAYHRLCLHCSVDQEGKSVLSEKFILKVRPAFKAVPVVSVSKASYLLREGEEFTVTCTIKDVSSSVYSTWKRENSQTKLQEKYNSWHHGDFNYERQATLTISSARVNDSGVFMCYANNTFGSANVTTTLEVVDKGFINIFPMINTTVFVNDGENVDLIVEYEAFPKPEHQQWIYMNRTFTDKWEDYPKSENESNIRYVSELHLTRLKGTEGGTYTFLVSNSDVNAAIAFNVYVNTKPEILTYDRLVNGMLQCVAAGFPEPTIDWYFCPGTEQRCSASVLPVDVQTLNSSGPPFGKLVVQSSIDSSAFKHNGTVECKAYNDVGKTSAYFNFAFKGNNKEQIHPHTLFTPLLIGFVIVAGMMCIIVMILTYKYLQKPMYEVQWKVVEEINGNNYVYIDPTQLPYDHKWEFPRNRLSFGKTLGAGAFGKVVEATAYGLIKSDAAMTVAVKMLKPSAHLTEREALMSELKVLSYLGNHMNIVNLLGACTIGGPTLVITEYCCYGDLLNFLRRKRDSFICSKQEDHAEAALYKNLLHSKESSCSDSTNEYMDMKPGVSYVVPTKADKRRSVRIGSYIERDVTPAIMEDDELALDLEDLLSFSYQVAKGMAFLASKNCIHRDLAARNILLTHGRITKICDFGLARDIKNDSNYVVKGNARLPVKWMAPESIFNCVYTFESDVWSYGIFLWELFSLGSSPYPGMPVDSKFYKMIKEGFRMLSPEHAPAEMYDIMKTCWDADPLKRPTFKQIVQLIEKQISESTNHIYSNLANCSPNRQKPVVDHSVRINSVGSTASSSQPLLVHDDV
In short: (§1)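 Cell-free kinase profiling was run as a standard 33P-ATP-based in vitro kinase assay.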

[6] = system: Mast/stem cell growth factor receptor Kit (Homo sapiens), P10721 [D816A]; test: Inhibition of cKit D816A mutant (unknown origin) at 10 uM; in short: as §1
Mast/stem cell growth factor receptor Kit (Homo sapiens), P10721 [D816A], sequence (P10721 whole entry D816A): as the sequence (P10721 whole entry) above, with D816A counted along it

[7] = system: MDA-MB-231; test: Effect on intracellular calcium level in human MDA-MB-231 cells at 1 to 25 uM by flow cytometry; format: functional, cell-based
In short: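 Trypsinized cells washed in PBS (pH 7.4), loaded with Fluo-4AM 45 min in HBSS, washed and resuspended in calcium-free HBSS; baseline fluorescence read 2 min by flow cytometry, then 7 min after compound addition.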

[8] = biological target: Epidermal growth factor receptor (Homo sapiens) (UniProt P00533); test: Inhibition of EGF-induced EGFR phosphorylation at Tyr1068 in human MDA-MB-231 cells at 0.5 uM by ELISA; format: cell-based
Epidermal growth factor receptor (Homo sapiens), sequence (P00533 whole entry): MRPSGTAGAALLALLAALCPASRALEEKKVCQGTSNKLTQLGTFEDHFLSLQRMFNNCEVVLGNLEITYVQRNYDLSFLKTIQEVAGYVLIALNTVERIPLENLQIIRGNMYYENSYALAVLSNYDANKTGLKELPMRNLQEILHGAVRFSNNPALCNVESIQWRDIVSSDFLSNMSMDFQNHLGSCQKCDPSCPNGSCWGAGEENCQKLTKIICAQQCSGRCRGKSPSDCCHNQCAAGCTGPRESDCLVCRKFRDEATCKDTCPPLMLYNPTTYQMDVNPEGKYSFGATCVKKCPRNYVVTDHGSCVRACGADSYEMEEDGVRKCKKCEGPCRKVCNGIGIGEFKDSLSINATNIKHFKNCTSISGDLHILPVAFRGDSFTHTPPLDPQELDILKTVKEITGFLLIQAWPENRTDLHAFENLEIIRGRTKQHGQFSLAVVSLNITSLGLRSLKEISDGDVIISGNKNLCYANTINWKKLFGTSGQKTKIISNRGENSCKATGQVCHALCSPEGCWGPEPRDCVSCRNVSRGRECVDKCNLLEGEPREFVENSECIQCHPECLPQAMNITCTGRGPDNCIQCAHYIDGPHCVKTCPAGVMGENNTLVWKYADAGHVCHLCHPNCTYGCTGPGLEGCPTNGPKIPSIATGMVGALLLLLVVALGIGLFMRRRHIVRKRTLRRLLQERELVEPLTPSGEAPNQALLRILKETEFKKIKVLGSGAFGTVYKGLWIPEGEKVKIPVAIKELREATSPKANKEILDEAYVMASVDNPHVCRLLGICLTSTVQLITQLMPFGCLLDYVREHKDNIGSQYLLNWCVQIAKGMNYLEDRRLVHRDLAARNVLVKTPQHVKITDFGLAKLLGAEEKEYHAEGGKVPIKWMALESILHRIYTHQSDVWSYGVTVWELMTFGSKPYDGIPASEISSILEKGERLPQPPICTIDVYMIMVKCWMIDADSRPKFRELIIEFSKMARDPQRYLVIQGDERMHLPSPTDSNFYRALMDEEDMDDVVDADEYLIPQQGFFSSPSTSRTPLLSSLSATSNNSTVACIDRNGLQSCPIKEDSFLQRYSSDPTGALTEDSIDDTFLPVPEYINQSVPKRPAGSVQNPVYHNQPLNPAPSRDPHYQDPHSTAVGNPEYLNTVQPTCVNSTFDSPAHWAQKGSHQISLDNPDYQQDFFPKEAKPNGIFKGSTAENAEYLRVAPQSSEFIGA
In short: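 MDA-MB-231 cells pretreated 1 h in serum-free medium, then EGF-stimulated for 15 min and lysed. Equal lysate protein (Bradford) assayed by ELISA kits for p-EGFR (Tyr1068, Tyr845, Tyr1173) and p-HER2. Absorbance read at 450 nm, normalized to total EGFR or HER2.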

[9] = biological target: Epidermal growth factor receptor (Homo sapiens) (UniProt P00533); test: Inhibition of EGF-induced EGFR phosphorylation at Tyr1068 in human MCF7 cells at 0.5 uM by ELISA; format: cell-based
[10] = biological target: Epidermal growth factor receptor (Homo sapiens) (UniProt P00533); test: Inhibition of EGF-induced EGFR phosphorylation at Tyr845 in human MCF7 cells at 1 uM by ELISA; format: cell-based
[11] = biological target: Plasminogen activator inhibitor 1 (Homo sapiens) (UniProt P05121); test: Inhibition of basal level PAI-1 phosphorylation in human MDA-MB-231 cells at 1 uM by ELISA; format: cell-based
Plasminogen activator inhibitor 1 (Homo sapiens), sequence (P05121 whole entry): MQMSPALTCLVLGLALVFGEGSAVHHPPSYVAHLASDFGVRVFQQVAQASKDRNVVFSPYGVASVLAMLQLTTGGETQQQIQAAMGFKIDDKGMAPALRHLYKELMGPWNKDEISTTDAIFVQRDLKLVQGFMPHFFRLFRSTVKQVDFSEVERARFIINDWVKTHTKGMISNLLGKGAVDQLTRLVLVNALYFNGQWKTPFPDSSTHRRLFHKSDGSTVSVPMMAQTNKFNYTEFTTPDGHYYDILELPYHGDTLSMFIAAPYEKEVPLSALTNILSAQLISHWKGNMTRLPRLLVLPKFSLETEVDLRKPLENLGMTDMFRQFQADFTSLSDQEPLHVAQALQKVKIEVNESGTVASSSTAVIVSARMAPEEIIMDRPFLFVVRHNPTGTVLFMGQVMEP

[12] = system: MDA-MB-231; test: Induction of apoptosis in human […] cells assessed as loss of mitochondrial membrane potential at 5 uM after 24 hrs by JC-1 staining based flow cytometry; format: functional, cell-based
In short: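 Cells treated at 5μM for 24 h, trypsinized, stained with JC-1 (1μg/ml) for 15 min at 37°C, washed in PBS and analysed by flow cytometry in FL1 and FL2 channels.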

[13] = system: MDA-MB-231; test: Induction of apoptosis in human […] MDA-MB-231 cells assessed as increase in Bax to Bcl2 ratio at 5 uM after 24 hrs by immunoblotting analysis; format: functional, cell-based
[14] = system: MDA-MB-231; test: Inhibition of TGF-beta1 expression in human MDA-MB-231 cells at 1 uM after 24 hrs by qPCR analysis; format: functional, cell-based
In short: (§2)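 Gene expression was measured by qPCR in MDA-MB-231 breast cancer cells treated with 1µM compound. GAPDH served as the housekeeping internal control.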

[15] = system: MDA-MB-231; test: Inhibition of MMP9 expression in human MDA-MB-231 cells at 1 uM after 24 hrs by qPCR analysis; format: functional, cell-based
In short: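 MDA-MB-231 cells treated at 1µM. Transcript levels measured by qPCR with GAPDH as internal control.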

[16] = system: MDA-MB-231; test: Inhibition of TGF-betaR1 expression in human MDA-MB-231 cells at 1 uM after 24 hrs by qPCR analysis; format: functional, cell-based; in short: as §2
[17] = system: MDA-MB-231; test: Inhibition of CDC42 protein expression in human MDA-MB-231 cells at 1 uM after 24 hrs by ELISA; format: functional, cell-based
In short: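 MDA-MB-231 cells treated at 1µM for 24 h. CDC42 protein measured with a G-LISA ELISA kit.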

[18] = system: MCF7; test: Induction of apoptosis in human MCF7 cells xenografted in NIH-3 mouse assessed as decrease in cyclin D1 in tumor at 16 mg/kg, po for 25 days by qPCR; format: functional, organism-based; set-up: dose 16 mg/kg
[19] = system: MCF7; test: Inhibition of VEGF expression in human MCF7 cells at 5 uM by ELISA; format: functional, cell-based
[20] = system: MCF7; test: Inhibition of TGFbeta expression in human MCF7 cells at 5 uM by ELISA; format: functional, cell-based
[21] = system: MDA-MB-231; test: Inhibition of TGFbeta expression in human MDA-MB-231 cells at 5 uM by ELISA; format: functional, cell-based
[22] = biological target: Epidermal growth factor receptor (Homo sapiens) (UniProt P00533); test: Inhibition of EGF-induced EGFR phosphorylation at Tyr1045 in human MDA-MB-231 cells at 1 uM by ELISA; format: cell-based
[23] = biological target: Epidermal growth factor receptor (Homo sapiens) (UniProt P00533); test: Inhibition of EGF-induced EGFR phosphorylation at Tyr1148 in human MCF7 cells at 1 uM by ELISA; format: cell-based
[24] = biological target: T1, Mitogen-activated protein kinase; ERK1/ERK2 (Homo sapiens) (UniProt P27361+P28482); test: Inhibition of EGF-induced ERK1/2 phosphorylation in human MDA-MB-231 cells at 1 uM by ELISA; format: cell-based
T1 sequence (P27361 whole entry, looked up): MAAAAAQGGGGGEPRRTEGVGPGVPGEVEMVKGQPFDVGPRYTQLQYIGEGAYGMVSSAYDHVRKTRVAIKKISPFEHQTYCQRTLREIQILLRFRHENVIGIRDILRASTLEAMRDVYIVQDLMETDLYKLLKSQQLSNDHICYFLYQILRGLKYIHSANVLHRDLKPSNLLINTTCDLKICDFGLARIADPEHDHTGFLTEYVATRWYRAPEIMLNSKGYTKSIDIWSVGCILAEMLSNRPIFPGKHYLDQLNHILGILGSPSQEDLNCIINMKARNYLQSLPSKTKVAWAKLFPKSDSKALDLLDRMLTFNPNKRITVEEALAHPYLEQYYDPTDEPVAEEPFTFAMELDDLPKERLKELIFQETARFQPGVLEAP
T1 sequence (P28482 whole entry, looked up): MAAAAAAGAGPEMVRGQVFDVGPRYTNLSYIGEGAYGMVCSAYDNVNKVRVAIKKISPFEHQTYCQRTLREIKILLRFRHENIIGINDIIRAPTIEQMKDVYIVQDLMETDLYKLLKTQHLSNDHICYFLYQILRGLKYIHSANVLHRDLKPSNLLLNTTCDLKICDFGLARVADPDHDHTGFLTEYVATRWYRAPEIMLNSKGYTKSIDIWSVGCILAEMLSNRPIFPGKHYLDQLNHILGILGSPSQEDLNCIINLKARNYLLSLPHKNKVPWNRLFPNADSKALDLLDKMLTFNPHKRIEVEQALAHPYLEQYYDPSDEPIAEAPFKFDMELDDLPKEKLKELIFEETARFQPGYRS

[25] = biological target: RAC-alpha serine/threonine-protein kinase (Homo sapiens) (UniProt P31749); test: Inhibition of EGF-induced AKT phosphorylation in human MDA-MB-231 cells at 1 uM by ELISA; format: cell-based
RAC-alpha serine/threonine-protein kinase (Homo sapiens), sequence (P31749 whole entry): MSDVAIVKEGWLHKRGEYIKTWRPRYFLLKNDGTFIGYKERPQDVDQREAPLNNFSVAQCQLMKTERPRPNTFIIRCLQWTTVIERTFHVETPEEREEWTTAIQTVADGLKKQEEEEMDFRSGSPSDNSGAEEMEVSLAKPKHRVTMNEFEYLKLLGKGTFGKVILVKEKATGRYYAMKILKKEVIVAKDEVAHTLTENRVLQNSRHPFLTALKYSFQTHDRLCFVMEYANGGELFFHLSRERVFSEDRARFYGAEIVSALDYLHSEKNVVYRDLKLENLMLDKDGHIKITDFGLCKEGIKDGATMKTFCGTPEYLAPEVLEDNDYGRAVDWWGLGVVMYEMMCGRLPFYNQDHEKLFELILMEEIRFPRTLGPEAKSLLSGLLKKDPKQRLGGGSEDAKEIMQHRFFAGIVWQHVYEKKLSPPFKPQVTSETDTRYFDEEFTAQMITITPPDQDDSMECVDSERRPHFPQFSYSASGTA

[26] = biological target: T1, Mitogen-activated protein kinase; ERK1/ERK2 (Homo sapiens); test: Inhibition of basal level ERK1/2 phosphorylation in human MCF7 cells at 1 uM by ELISA; format: cell-based
[27] = biological target: T1, Mitogen-activated protein kinase; ERK1/ERK2 (Homo sapiens); test: Inhibition of basal level ERK1/2 phosphorylation in human MDA-MB-231 cells at 1 uM by ELISA; format: cell-based
[28] = system: MDA-MB-231; test: Inhibition of basal cell migration in human MDA-MB-231 cells assessed as […] at 1 uM after 24 hrs by wound healing assay; format: functional, cell-based
[29] = system: MDA-MB-231; test: Inhibition of EGF-induced cell migration in human MDA-MB-231 cells assessed as decrease in number of cells toward free space at 1 uM after 24 hrs by wound healing assay; format: functional, cell-based
In short: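 Confluent MDA-MB-231 monolayers scratch-wounded, washed and treated at 1μM in serum-free medium ± EGF (100ng/ml) for 24 h. Wound closure measured as distances in six random fields at 10×.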

[30] = biological target: Epidermal growth factor receptor (Homo sapiens) (UniProt P00533); test: Inhibition of EGFR phosphorylation at Tyr790 (unknown origin) at 10 uM

CCN(CC)CCO/N=C(\c1ccc(SC)cc1)c1cccc2ccccc12.O=C(O)C(=O)O
EC50 [1]: 3 µM
Activity [2]: 88%
Activity [3]: 8.5%
Activity [4]: 91.17%

CCN(CC)CCO/N=C(\c1ccc(SC)cc1)c1cccc2ccccc12
inhibition [5]: inactive
inhibition [6]: inactive
Activity [7]: inactive
inhibition [8]: Active
inhibition [9]: Active
inhibition [10]: Active
inhibition [11]: Active
Activity [12]: Active
Activity [13]: Active
inhibition [14]: Active
inhibition [15]: Active
inhibition [16]: inactive
inhibition [17]: Active
Activity [18]: Active
inhibition [19]: inactive
inhibition [20]: inactive
inhibition [21]: inactive
inhibition [22]: Active
inhibition [23]: Active
inhibition [24]: Active
inhibition [25]: Active
inhibition [26]: Active
inhibition [27]: Active
inhibition [28]: Active
inhibition [29]: Active
inhibition [30]: inactive
